Columns and labels:
Plasmodium falciparum [1] = assay: Antiplasmodial activity against multidrug-resistant Plasmodium falciparum FCR-3 by [3H]-hypoxanthine incorporation assay; assay type: functional, organism-based, FCR-3/Gambia; conditions: Plasmodium falciparum, FCR-3/Gambia
Method in brief: (§1)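 Blood-stage P. falciparum 3D7 and FCR-3 were tested by a modified [3H]-hypoxanthine incorporation assay. Chloroquine was the reference in all runs.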

[2] = Cytotoxicity against human HepG2A16 cells by MTT assay; assay type: cell-based; conditions: HepG2A16 cells
Method in brief: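 MTT viability assay on HepG2-A16 cells, giving CC50 values.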

[3] = Selectivity index, ratio of CC50 for human HepG2A16 cells by MTT assay to IC50 for multidrug-resistant Plasmodium falciparum FCR-3; assay type: toxicity; conditions: HepG2A16 cells, read-out: Ratio CC50/IC50
Method in brief: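 HepG2-A16 human hepatoma cells were tested by MTT viability assay to give CC50. Blood-stage activity was measured against the multidrug-resistant P. falciparum FCR-3 strain by [3H]-hypoxanthine incorporation to give IC50. SI = CC50 HepG2 / FCR-3 IC50.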

Plasmodium falciparum [4] = assay: Antiplasmodial activity against chloroquine-sensitive Plasmodium falciparum 3D7 by [3H]-hypoxanthine incorporation assay; assay type: functional, organism-based; conditions: Plasmodium falciparum, 3D7; method in brief: as §1
[5] = Genotoxicity in Salmonella typhimurium TA1535 harboring pSK1002 assessed as survival at 0.031 mg/ml in presence of Sprague-Dawley rat liver S9 fraction after by SOS/umu assay relative to control; assay type: toxicity, organism-based; conditions: salmonella enterica subsp. enterica serovar typhimurium, read-out: Survival
[6] = Genotoxicity in Salmonella typhimurium TA1535 harboring pSK1002 assessed as umu gene induction at 0.004 mg/ml in absence of Sprague-Dawley rat liver S9 fraction after by SOS/umu assay relative to control; assay type: toxicity, organism-based; conditions: salmonella enterica subsp. enterica serovar typhimurium, read-out: FC
[7] = Genotoxicity in Salmonella typhimurium TA1535 harboring pSK1002 assessed as umu gene induction at 0.031 mg/ml in presence of Sprague-Dawley rat liver S9 fraction after by SOS/umu assay relative to control; assay type: toxicity, organism-based; conditions: salmonella enterica subsp. enterica serovar typhimurium, read-out: FC
[8] = Genotoxicity in Salmonella typhimurium TA1535 harboring pSK1002 assessed as survival at 0.002 mg/ml in presence of Sprague-Dawley rat liver S9 fraction after by SOS/umu assay relative to control; assay type: toxicity, organism-based; conditions: salmonella enterica subsp. enterica serovar typhimurium, read-out: Survival
[9] = Genotoxicity in Salmonella typhimurium TA1535 harboring pSK1002 assessed as survival at 0.001 mg/ml in presence of Sprague-Dawley rat liver S9 fraction after by SOS/umu assay relative to control; assay type: toxicity, organism-based; conditions: salmonella enterica subsp. enterica serovar typhimurium, read-out: Survival
[10] = Genotoxicity in Salmonella typhimurium TA1535 harboring pSK1002 assessed as survival at 0.001 mg/ml in absence of Sprague-Dawley rat liver S9 fraction after by SOS/umu assay relative to control; assay type: toxicity, organism-based; conditions: salmonella enterica subsp. enterica serovar typhimurium, read-out: Survival
[11] = Genotoxicity in Salmonella typhimurium TA1535 harboring pSK1002 assessed as umu gene induction at 0.001 mg/ml in presence of Sprague-Dawley rat liver S9 fraction after by SOS/umu assay relative to control; assay type: toxicity, organism-based; conditions: salmonella enterica subsp. enterica serovar typhimurium, read-out: FC
[12] = Genotoxicity in Salmonella typhimurium TA1535 harboring pSK1002 assessed as survival at 0.016 mg/ml in absence of Sprague-Dawley rat liver S9 fraction after by SOS/umu assay relative to control; assay type: toxicity, organism-based; conditions: salmonella enterica subsp. enterica serovar typhimurium, read-out: Survival
[13] = Genotoxicity in Salmonella typhimurium TA1535 harboring pSK1002 assessed as survival at 0.002 mg/ml in absence of Sprague-Dawley rat liver S9 fraction after by SOS/umu assay relative to control; assay type: toxicity, organism-based; conditions: salmonella enterica subsp. enterica serovar typhimurium, read-out: Survival
[14] = Genotoxicity in Salmonella typhimurium TA1535 harboring pSK1002 assessed as umu gene induction at 0.016 mg/ml in presence of Sprague-Dawley rat liver S9 fraction after by SOS/umu assay relative to control; assay type: toxicity, organism-based; conditions: salmonella enterica subsp. enterica serovar typhimurium, read-out: FC
[15] = Genotoxicity in Salmonella typhimurium TA1535 harboring pSK1002 assessed as survival at 0.004 mg/ml in absence of Sprague-Dawley rat liver S9 fraction after by SOS/umu assay relative to control; assay type: toxicity, organism-based; conditions: salmonella enterica subsp. enterica serovar typhimurium, read-out: Survival
[16] = Genotoxicity in Salmonella typhimurium TA1535 harboring pSK1002 assessed as umu gene induction at 0.001 mg/ml in absence of Sprague-Dawley rat liver S9 fraction after by SOS/umu assay relative to control; assay type: toxicity, organism-based; conditions: salmonella enterica subsp. enterica serovar typhimurium, read-out: FC
[17] = Genotoxicity in Salmonella typhimurium TA1535 harboring pSK1002 assessed as umu gene induction at 0.004 mg/ml in presence of Sprague-Dawley rat liver S9 fraction after by SOS/umu assay relative to control; assay type: toxicity, organism-based; conditions: salmonella enterica subsp. enterica serovar typhimurium, read-out: FC
[18] = Genotoxicity in Salmonella typhimurium TA1535 harboring pSK1002 assessed as survival at 0.016 mg/ml in presence of Sprague-Dawley rat liver S9 fraction after by SOS/umu assay relative to control; assay type: toxicity, organism-based; conditions: salmonella enterica subsp. enterica serovar typhimurium, read-out: Survival
[19] = Genotoxicity in Salmonella typhimurium TA1535 harboring pSK1002 assessed as survival at 0.004 mg/ml in presence of Sprague-Dawley rat liver S9 fraction after by SOS/umu assay relative to control; assay type: toxicity, organism-based; conditions: salmonella enterica subsp. enterica serovar typhimurium, read-out: Survival
[20] = Genotoxicity in Salmonella typhimurium TA1535 harboring pSK1002 assessed as survival at 0.008 mg/ml in absence of Sprague-Dawley rat liver S9 fraction after by SOS/umu assay relative to control; assay type: toxicity, organism-based; conditions: salmonella enterica subsp. enterica serovar typhimurium, read-out: Survival
[21] = Genotoxicity in Salmonella typhimurium TA1535 harboring pSK1002 assessed as umu gene induction at 0.002 mg/ml in presence of Sprague-Dawley rat liver S9 fraction after by SOS/umu assay relative to control; assay type: toxicity, organism-based; conditions: salmonella enterica subsp. enterica serovar typhimurium, read-out: FC
[22] = Genotoxicity in Salmonella typhimurium TA1535 harboring pSK1002 assessed as umu gene induction at 0.008 mg/ml in presence of Sprague-Dawley rat liver S9 fraction after by SOS/umu assay relative to control; assay type: toxicity, organism-based; conditions: salmonella enterica subsp. enterica serovar typhimurium, read-out: FC
[23] = Genotoxicity in Salmonella typhimurium TA1535 harboring pSK1002 assessed as umu gene induction at 0.008 mg/ml in absence of Sprague-Dawley rat liver S9 fraction after by SOS/umu assay relative to control; assay type: toxicity, organism-based; conditions: salmonella enterica subsp. enterica serovar typhimurium, read-out: FC
[24] = Genotoxicity in Salmonella typhimurium TA1535 harboring pSK1002 assessed as survival at 0.008 mg/ml in presence of Sprague-Dawley rat liver S9 fraction after by SOS/umu assay relative to control; assay type: toxicity, organism-based; conditions: salmonella enterica subsp. enterica serovar typhimurium, read-out: Survival
[25] = Genotoxicity in Salmonella typhimurium TA1535 harboring pSK1002 assessed as umu gene induction at 0.031 mg/ml in absence of Sprague-Dawley rat liver S9 fraction after by SOS/umu assay relative to control; assay type: toxicity, organism-based; conditions: salmonella enterica subsp. enterica serovar typhimurium, read-out: FC
[26] = Genotoxicity in Salmonella typhimurium TA1535 harboring pSK1002 assessed as survival at 0.031 mg/ml in absence of Sprague-Dawley rat liver S9 fraction after by SOS/umu assay relative to control; assay type: toxicity, organism-based; conditions: salmonella enterica subsp. enterica serovar typhimurium, read-out: Survival
[27] = Genotoxicity in Salmonella typhimurium TA1535 harboring pSK1002 assessed as umu gene induction at 0.016 mg/ml in absence of Sprague-Dawley rat liver S9 fraction after by SOS/umu assay relative to control; assay type: toxicity, organism-based; conditions: salmonella enterica subsp. enterica serovar typhimurium, read-out: FC
[28] = Genotoxicity in Salmonella typhimurium TA1535 harboring pSK1002 assessed as umu gene induction at 0.002 mg/ml in absence of Sprague-Dawley rat liver S9 fraction after by SOS/umu assay relative to control; assay type: toxicity, organism-based; conditions: salmonella enterica subsp. enterica serovar typhimurium, read-out: FC

COc1ccccc1N1CCN(CCC(O)c2ccccc2)CC1 (stereo unspecified)
IC50 (Plasmodium falciparum [1]): 15.7 µM
CC50 [2]: > 612 µM
selectivity ratio [3]: > 39
IC50 (Plasmodium falciparum [4]): 13.9 µM

COc1ccc(C(O)CCN2CC=C(c3ccc(F)cc3)CC2)cc1 (stereo unspecified)
IC50 (Plasmodium falciparum [1]): 11.5 µM
CC50 [2]: 152 µM
selectivity ratio [3]: 13
IC50 (Plasmodium falciparum [4]): 18.2 µM

COC(=O)c1ccc(C(O)CCN2CC=C(c3ccc(F)cc3)CC2)cc1 (stereo unspecified)
viability at 0.031 mg/ml [5]: 138%
fold induction at 0.004 mg/ml [6]: 0.8
IC50 (Plasmodium falciparum [1]): 1.13 µM
fold induction at 0.031 mg/ml [7]: 0.7
viability at 0.002 mg/ml [8]: 103%
viability at 0.001 mg/ml [9]: 110%
viability at 0.001 mg/ml [10]: 124%
fold induction at 0.001 mg/ml [11]: 0.8
viability at 0.016 mg/ml [12]: 89.4%
CC50 [2]: 509 µM
viability at 0.002 mg/ml [13]: 109%
fold induction at 0.016 mg/ml [14]: 1
viability at 0.004 mg/ml [15]: 99.4%
selectivity ratio [3]: 451
fold induction at 0.001 mg/ml [16]: 0.7
fold induction at 0.004 mg/ml [17]: 0.9
viability at 0.016 mg/ml [18]: 103%
viability at 0.004 mg/ml [19]: 101%
viability at 0.008 mg/ml [20]: 97.5%
IC50 (Plasmodium falciparum [4]): 10.5 µM
fold induction at 0.002 mg/ml [21]: 1
fold induction at 0.008 mg/ml [22]: 1
fold induction at 0.008 mg/ml [23]: 0.9
viability at 0.008 mg/ml [24]: 104%
fold induction at 0.031 mg/ml [25]: 0.9
viability at 0.031 mg/ml [26]: 94.4%
fold induction at 0.016 mg/ml [27]: 1
fold induction at 0.002 mg/ml [28]: 0.9

O=[N+]([O-])c1cc(C(F)(F)F)ccc1N1CCN(CCC(O)c2ccc(F)c3ccccc23)CC1 (stereo unspecified)
IC50 (Plasmodium falciparum [1]): 5 µM

O=[N+]([O-])c1ccc(N2CCC(NCCC(O)c3ccccc3)CC2)c(C(F)(F)F)c1 (stereo unspecified)
IC50 (Plasmodium falciparum [1]): 1.8 µM
CC50 [2]: 27.6 µM
selectivity ratio [3]: 15
IC50 (Plasmodium falciparum [4]): 4.42 µM

COc1ccccc1N1CCN(CCC(O)c2ccc3ccccc3c2)CC1 (stereo unspecified)
IC50 (Plasmodium falciparum [1]): 2.63 µM
CC50 [2]: 95 µM
selectivity ratio [3]: 36
IC50 (Plasmodium falciparum [4]): 4.08 µM

O=[N+]([O-])c1ccc(N2CCC(NCCC(O)c3ccc(F)c(F)c3)CC2)c(C(F)(F)F)c1 (stereo unspecified)
IC50 (Plasmodium falciparum [1]): 0.53 µM
CC50 [2]: 13.3 µM
selectivity ratio [3]: 25
IC50 (Plasmodium falciparum [4]): 0.67 µM

COc1ccc(C(O)CCN2CCN(c3ccccc3OC)CC2)cc1 (stereo unspecified)
IC50 (Plasmodium falciparum [1]): 7.98 µM
CC50 [2]: 371 µM
selectivity ratio [3]: 46
IC50 (Plasmodium falciparum [4]): 10.5 µM

OC(CCN1CC=C(c2ccc(F)cc2)CC1)c1ccc(Cl)cc1 (stereo unspecified)
IC50 (Plasmodium falciparum [1]): 2.29 µM
CC50 [2]: 110 µM
selectivity ratio [3]: 48
IC50 (Plasmodium falciparum [4]): 3.57 µM

O=[N+]([O-])c1ccc(N2CCN(CCC(O)c3ccc(F)c4ccccc34)CC2)c(C(F)(F)F)c1 (stereo unspecified)
IC50 (Plasmodium falciparum [1]): 0.5 µM

COc1ccc(C(O)CCN2CC=C(c3ccc(F)cc3)CC2)c(OC)c1 (stereo unspecified)
IC50 (Plasmodium falciparum [1]): 9.48 µM
CC50 [2]: 91.4 µM
selectivity ratio [3]: 10
IC50 (Plasmodium falciparum [4]): 24.1 µM

OC(CCN1CC=C(c2ccc(F)cc2)CC1)c1ccc(F)c(F)c1 (stereo unspecified)
IC50 (Plasmodium falciparum [1]): 2.01 µM
CC50 [2]: 97 µM
selectivity ratio [3]: 48
IC50 (Plasmodium falciparum [4]): 2.79 µM

OC(CCN1CC=C(c2ccc(F)cc2)CC1)c1ccc(Br)cc1 (stereo unspecified)
IC50 (Plasmodium falciparum [1]): 2.68 µM
CC50 [2]: 109 µM
selectivity ratio [3]: 41
IC50 (Plasmodium falciparum [4]): 5.42 µM

OC(CCN1CC=C(c2ccc(F)cc2)CC1)c1ccccc1 (stereo unspecified)
IC50 (Plasmodium falciparum [1]): 9.04 µM
CC50 [2]: 121 µM
selectivity ratio [3]: 13
IC50 (Plasmodium falciparum [4]): 10.6 µM

OC(CCN1CCN(c2ccc(C(F)(F)F)cc2)CC1)c1ccc(F)c2ccccc12 (stereo unspecified)
IC50 (Plasmodium falciparum [1]): 0.93 µM

N#Cc1ccc(C(O)CCNC2CCN(c3ccc([N+](=O)[O-])cc3C(F)(F)F)CC2)cc1 (stereo unspecified)
IC50 (Plasmodium falciparum [1]): 2.02 µM
CC50 [2]: 23 µM
selectivity ratio [3]: 11
IC50 (Plasmodium falciparum [4]): 4.22 µM

OC(CCN1CC=C(c2ccc(F)cc2)CC1)c1ccc(F)c(Cl)c1 (stereo unspecified)
IC50 (Plasmodium falciparum [1]): 7.06 µM
CC50 [2]: 54.1 µM
selectivity ratio [3]: 8
IC50 (Plasmodium falciparum [4]): 2.27 µM

O=[N+]([O-])c1ccc(N2CCC(NCCC(O)c3ccc(F)c(Cl)c3)CC2)c(C(F)(F)F)c1 (stereo unspecified)
IC50 (Plasmodium falciparum [1]): 0.51 µM
CC50 [2]: 4.61 µM
selectivity ratio [3]: 9
IC50 (Plasmodium falciparum [4]): 0.71 µM

COc1ccccc1N1CCN(CCC(O)c2ccc(-c3ccccc3)cc2)CC1 (stereo unspecified)
IC50 (Plasmodium falciparum [1]): 2.78 µM
CC50 [2]: 24.4 µM
selectivity ratio [3]: 9
IC50 (Plasmodium falciparum [4]): 7.25 µM
